A short description of data set [1]: Cmax in Sprague-Dawley rat at 2.5 mg/kg, iv by LC-MS/MS analysis. It counts as ADME, organism-based. Details: dose 2.5 mg/kg, route intravenous. Particulars: in vivo. In a few lines: (§1)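 Rats received a single dose of compound, either intravenously at 2.5 mg/kg or orally at 10 mg/kg, in separate arms. Plasma parameters were AUC0-∞ (h*µg/L), Cmax (µg/L), Tmax, T1/2 and MRT (h). Oral bioavailability F (%) was derived from the oral and intravenous arms.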

The nature of data set [2]: Half life in Sprague-Dawley rat at 2.5 mg/kg, iv by LC-MS/MS analysis. It counts as ADME, organism-based. Particulars: in vivo. The method, boiled down: as §1
The nature of data set [3]: Tmax in Sprague-Dawley rat at 2.5 mg/kg, iv by LC-MS/MS analysis. In kind it is ADME, organism-based. Conditions: in vivo. In a few lines:
as §1

The nature of data set [4]: Tmax in Sprague-Dawley rat at 10 mg/kg, po by LC-MS/MS analysis. It counts as ADME, organism-based. Conditions: in vivo. The method, boiled down:
as §1

The nature of data set [5]: Oral bioavailability in Sprague-Dawley rat at 10 mg/kg by LC-MS/MS analysis. It counts as ADME, organism-based. Particulars: in vivo. The method, boiled down:
as §1

Data set [6] in a line: Selectivity index, ratio of IC50 for African green monkey Vero cells to MIC>=90 for Mycobacterium tuberculosis H37Rv. In kind it is toxicity. Particulars: read-out: Selectivity Index. The method, boiled down:
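SI is Vero cell IC50 divided by MABA MIC against H37Rv, with MIC tested at 0.002 to 0.5 μg/mL.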

The next data set has as its system Vero. Kind of data set: Cytotoxicity against African green monkey Vero cells measured after 72 hrs by CellTiter 96 aqueous non-radioactive cell proliferation assay. In kind it is cell-based. Particulars: Chlorocebus sabaeus. The method, boiled down:
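Vero cells were exposed to compound, and cytotoxicity was reported as IC50 in µg/mL.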

Data set [7] in a line: AUC (0 to infinity) in Sprague-Dawley rat at 2.5 mg/kg, iv by LC-MS/MS analysis. In kind it is ADME, organism-based. The arrangement: dose 2.5 mg/kg, route intravenous, time infinity. Particulars: in vivo. The method, boiled down: as §1
A short description of data set [8]: Half life in Sprague-Dawley rat at 10 mg/kg, po by LC-MS/MS analysis. Conditions: in vivo. It counts as ADME, organism-based. In a few lines:
as §1

The nature of data set [9]: Cmax in Sprague-Dawley rat at 10 mg/kg, po by LC-MS/MS analysis. In kind it is ADME, organism-based. Details: dose 10 mg/kg, route oral. Conditions: in vivo. The method, boiled down: as §1
A short description of data set [10]: MRT (0 to infinity) in Sprague-Dawley rat at 10 mg/kg, po by LC-MS/MS analysis. It counts as ADME, organism-based. Particulars: in vivo. In a few lines:
as §1

Data set [11] can be described thus: MRT (0 to infinity) in Sprague-Dawley rat at 2.5 mg/kg, iv by LC-MS/MS analysis. Conditions: in vivo. It counts as ADME, organism-based. In a few lines: as §1
The nature of data set [12]: AUC (0 to infinity) in Sprague-Dawley rat at 10 mg/kg, po by LC-MS/MS analysis. It counts as ADME, organism-based. The arrangement: dose 10 mg/kg, route oral, time infinity. Conditions: in vivo. In a few lines: as §1
For data set [13], the system named is Mycobacterium tuberculosis. Kind of data set: Antibacterial activity against Mycobacterium tuberculosis H37Rv after 7 days by microplate alamar blue assay. In kind it is functional. Particulars: 168 h. In a few lines:
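MIC against H37Rv by MABA. Primary screen run at 0.02 to 5 μg/mL. Compounds retested at 0.002 to 0.5 μg/mL.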
Background: The colour change of resazurin is a common sign of viable cells or microbes.

These results are taken from ChEMBL document CHEMBL4400576, “Identification of Pyrazolo[1,5-a]pyridine-3-carboxamide Diaryl Derivatives as Drug Resistant Antituberculosis Agents” (ACS Med Chem Lett, 2019).

As usually defined, the Cmax is the highest concentration seen after dosing. The half-life is how long it takes for the measured level to halve. As a reminder, the Tmax is the time from dosing to the highest level. The term bioavailability denotes dose-corrected exposure relative to a reference, in per cent. In general, IC50 refers to the midpoint of a concentration-inhibition curve. For orientation: AUC(0-inf) means total exposure, with the tail of the curve extrapolated. In general, MRT inf refers to a mean duration of stay, worked out from the concentration-time curve. What is called MIC90 is an inhibitory concentration at the 90% level, which refers to growth in some studies and to a panel of isolates in others.

Converted amounts (≈) assume the structure as drawn.

As for `COc1ccn2nc(C)c(C(=O)NCc3ccc(-c4ccc(OC(F)(F)F)cc4)cn3)c2c1`, the Cmax in data set [1] amounted to 4150 ng/mL; in [9] it was 1430 ng/mL. The half-life in data set [2] is 209 min; in data set [8], 306 min. Moreover, the time to peak (Tmax) in data set [3] was determined as 4.8 min; in [4], 4.67 h. The compound also had a bioavailability in [5] of 41%. For the same compound, the selectivity ratio in data set [6] is more than 25000. The half-inhibitory concentration (IC50) with Vero is more than 50 µg/mL. Besides, the total exposure AUC(0-inf) in data set [7] was determined as 9000 ng·h/mL; in data set [12], 15600 ng·h/mL. Also, the MRT inf was 8.21 h in data set [10] and 4.02 h in data set [11].

`COc1ccn2nc(C)c(C(=O)NCc3ccc(-c4ccc(OC(F)(F)F)cc4)cc3C(F)(F)F)c2c1` displayed an MIC90 in data set [13] of more than 5 µg/mL.

With `COc1ccn2nc(C)c(C(=O)NCc3ccc(-c4ccc(OC(F)(F)F)cc4)cc3OC)c2c1`, in data set [13], the MIC90 amounted to 0.28 µg/mL (≈ 0.577 µM).

As to `CC(=O)NC[C@H]1CN(c2ccc(N3CCOCC3)c(F)c2)C(=O)O1` [LINEZOLID], in [13], the MIC90 lay within 1.25 to 3.27 µg/mL (≈ 3.72 to 9.69 µM).

`COc1ccn2nc(C)c(C(=O)NCc3cn(-c4ccc(OC(F)(F)F)cc4)nn3)c2c1` gave an MIC90 in data set [13] of more than 5 µg/mL.

`COc1ccn2nc(C)c(C(=O)NCc3ccc(-c4ccc(OC(F)(F)F)cc4)nc3)c2c1`: the selectivity ratio in data set [6] came out at 535. Further, in the data set on Vero, the IC50 amounted to 28.4 µg/mL (≈ 62.2 µM).

`COc1ccn2nc(C)c(C(=O)NCc3ncc(-c4ccc(OC(F)(F)F)cc4)[nH]3)c2c1`: in data set [13], the MIC90 is more than 5 µg/mL.

Compound `COc1ccn2nc(C)c(C(=O)NCc3cnc(-c4ccc(OC(F)(F)F)cc4)s3)c2c1` came in with an MIC90 in [13] of 0.53 µg/mL (≈ 1.15 µM).

In the case of `COc1ccn2nc(C)c(C(=O)NCc3ccc(-c4ccc(OC(F)(F)F)cc4)c(C(F)(F)F)c3)c2c1`, the selectivity ratio in [6] came to 402. The IC50 in the data set on Vero turned out to be 11.6 µg/mL (≈ 22.2 µM).

In the case of `COc1ccn2nc(C)c(C(=O)NCc3ccc(-c4ccc(OC(F)(F)F)cc4)cc3F)c2c1`, the selectivity ratio in [6] is more than 7140. Moreover, in the data set on Vero, the concentration for half-maximal inhibition (IC50) is more than 50 µg/mL.

For the compound `COc1ccn2nc(C)c(C(=O)NCc3ccc(-c4ccc(OC(F)(F)F)cc4)c(F)c3)c2c1`, the selectivity ratio in data set [6] was more than 25000. Moreover, in the data set with Vero, the IC50 is more than 50 µg/mL.

As to `CO[C@H]1/C=C/O[C@@]2(C)Oc3c(C)c(O)c4c(O)c(c(/C=N/N5CCN(C)CC5)c(O)c4c3C2=O)NC(=O)/C(C)=C\C=C\[C@H](C)[C@H](O)[C@@H](C)[C@@H](O)[C@@H](C)[C@H](OC(C)=O)[C@@H]1C` [RIFAMPIN], in data set [6], the selectivity ratio is more than 12500. In the data set with Vero, the IC50 is more than 100 µg/mL.

Take `COc1nc2ccc(Br)cc2cc1[C@@H](c1ccccc1)[C@@](O)(CCN(C)C)c1cccc2ccccc12` [BEDAQUILINE]: in [13], the MIC90 fell in the range of 0.02 to 0.03 µg/mL (≈ 0.036 to 0.054 µM). The selectivity ratio in data set [6] is more than 500. Also, in the data set with Vero, the half-inhibitory concentration (IC50) was more than 10 µg/mL.

As for `COc1ccn2nc(C)c(C(=O)NCc3ccc(-c4ccc(OC(F)(F)F)cc4)c(C)c3)c2c1`, the selectivity ratio in data set [6] was 242. For the same compound, in the data set on Vero, the IC50 amounted to 3.15 µg/mL (≈ 6.71 µM).

Consider `COc1ccn2nc(C)c(C(=O)NCc3ccc(-c4ccc(OC(F)(F)F)cc4)c(OC)c3)c2c1`, for which the selectivity ratio in [6] was determined as 1680. Moreover, the IC50 in the data set with Vero amounted to 11.8 µg/mL (≈ 24.3 µM).

In turn, `NNC(=O)c1ccncc1` [ISONIAZID] registered an MIC90 in data set [13] of 0.239 to 0.48 µg/mL (≈ 1.74 to 3.5 µM).

`COc1ccn2nc(C)c(C(=O)NCc3ccc(-c4ccc(OC(F)(F)F)cc4)s3)c2c1`: in [6], the selectivity ratio was more than 25000. The 50% inhibitory concentration (IC50) in the data set on Vero is more than 50 µg/mL.

Turning to `COc1ccn2nc(C)c(C(=O)NCc3ccc(-c4ccc(OC(F)(F)F)cc4)cc3C)c2c1`, the MIC90 in data set [13] was found to be 0.57 µg/mL (≈ 1.21 µM).

Regarding `COc1ccn2nc(C)c(C(=O)NCc3ncc(-c4ccc(OC(F)(F)F)cc4)o3)c2c1`, the MIC90 in data set [13] was 1.96 µg/mL (≈ 4.39 µM).

As for `COc1ccn2nc(C)c(C(=O)NCc3nnc(-c4ccc(OC(F)(F)F)cc4)o3)c2c1`, the MIC90 in data set [13] is more than 5 µg/mL.
